Values after ≈ are worked out from the molar mass of the structure shown.
Tests used:
[1] = test system: HepG2; experiment: Cytotoxicity against human HepG2 cells; format: functional, cell-based
[2] = Cytotoxicity against human Hep3B cells; format: functional, cell-based, Hep 3B2
[3] = test system: MCF7; experiment: Cytotoxicity against human MCF7 cells; format: functional, cell-based
[4] = test system: MDA-MB-231; experiment: Cytotoxicity against human MDA-MB-231 cells; format: functional, cell-based
[5] = test system: NUGC-3; experiment: Cytotoxicity against human NUGC3 cells at 20 ug/mL; format: functional
How it was run: (§1)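 Samples were tested on the cells at two fixed concentrations, 20 and 4 µg/mL. The value is reported as percent inhibition at each concentration.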

[6] = test system: NUGC-3; experiment: Cytotoxicity against human NUGC3 cells at 4 ug/mL; format: functional; how it was run: as §1
[7] = Cytotoxicity against human HONE1 cells at 20 ug/mL; format: functional; how it was run: as §1
[8] = Cytotoxicity against human HONE1 cells at 4 ug/mL; format: functional; how it was run: as §1
[9] = test system: P388; experiment: Antitumor activity against mouse P388 cells xenografted in mouse; format: functional

| SMILES | IC50 [1] | IC50 [2] | IC50 [3] | IC50 [4] | inhibition at 20 µg/mL [5] | inhibition at 4 µg/mL [6] | inhibition at 20 µg/mL [7] | inhibition at 4 µg/mL [8] | T/C [9] |
| --- | --- | --- | --- | --- | --- | --- | --- | --- | --- |
| COc1ccc2c(c1O)[C@]13CCN[C@@H](C2)C1C(OC)[C@@H](O)[C@@H](O)C3 (some centres not stated) | 2 µg/mL (≈ 5.96 µM) | 2 µg/mL (≈ 5.96 µM) | 2 µg/mL (≈ 5.96 µM) | 1.2 µg/mL (≈ 3.58 µM) | 96% | 82% | 84% | 82% | 166% |
| COc1cc2c(c(OC)c1OC)CCN1C(=O)c3c(ccc(OC)c3OC)C[C@@H]21 | 23.5 µg/mL (≈ 58.8 µM) | > 30 µg/mL | > 30 µg/mL | > 30 µg/mL |  |  |  |  |  |
| COc1ccc2cc1Oc1ccc(cc1)C[C@H]1c3cc(O)c(c(OC)c3CC[N+]1(C)C)Oc1cc3c(cc1OC)CC[N+](C)=C3C2.[Cl-].[Cl-] | > 30 µg/mL | > 30 µg/mL | > 30 µg/mL | > 30 µg/mL |  |  |  |  |  |
| COc1cc2c3c4c1Oc1cc5c(cc1O4)C(=NCC5)Cc1ccc(O)c(c1)Oc1ccc(cc1)C[C@@H]3N(C)CC2 [DEHYDROAPATELINE] | 3.61 µg/mL (≈ 6.6 µM) | 4.82 µg/mL (≈ 8.82 µM) | 16.3 µg/mL (≈ 29.8 µM) | 4.71 µg/mL (≈ 8.62 µM) | 98% | 0% | 98% | 0% |  |
| COc1ccc2cc1Oc1ccc(cc1)C[C@H]1c3c(cc(OC)c4c3Oc3cc5c(cc3O4)CCN(C)[C@H]5C2)CCN1C [ISOTRILOBINE] | 0.6 µg/mL (≈ 1.04 µM) | 0.75 µg/mL (≈ 1.3 µM) | 3.9 µg/mL (≈ 6.76 µM) | 1.6 µg/mL (≈ 2.77 µM) | 100% | 0% | 100% | 79% |  |
| CC(=O)O[C@H]1C(=O)[C@@]2(C)[C@H]([C@H](OC(=O)c3ccccc3)[C@]3(O)C[C@H](OC(=O)[C@H](O)[C@@H](NC(=O)c4ccccc4)c4ccccc4)C(C)=C1C3(C)C)[C@]1(OC(C)=O)CO[C@@H]1C[C@@H]2O [PACLITAXEL] | 0.18 µg/mL (≈ 0.211 µM) | 0.08 µg/mL (≈ 0.0937 µM) | 0.14 µg/mL (≈ 0.164 µM) | 0.12 µg/mL (≈ 0.141 µM) |  |  |  |  |  |
